Reference: ChEMBL document CHEMBL1153349, “3-Hydroxy-4-oxo-4H-pyrido[1,2-a]pyrimidine-2-carboxylates--a new class of HIV-1 integrase inhibitors” (Bioorg Med Chem Lett, 2009)

What was measured:
[1] = molecular target: Human immunodeficiency virus type 1 integrase (Human immunodeficiency virus 1, UniProt Q7ZJM1); test: Inhibition of HIV1 recombinant integrase strand transfer activity
[2] = system: Human immunodeficiency virus 1; test: Antiviral activity against HIV1 3B infected in human MT4 cells after 3 days by ELISA in presence of 10% fetal bovine serum; type: functional; details: Human immunodeficiency virus 1, 3B, MT4, 72 h; read-out: CIC95
Summary of the method: (§1)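 HIV-1 infection spread was measured in cell culture (spread assay) under low-serum (10% fetal bovine serum) or high-serum (50% normal human serum) conditions.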

[3] = system: Human immunodeficiency virus 1; test: Antiviral activity against HIV1 3B infected in human MT4 cells after 3 days by ELISA in presence of 50% normal human serum; type: functional; details: Human immunodeficiency virus 1, 3B, MT4, 72 h; read-out: CIC95; summary of the method: as §1
[4] = system: MT4; test: Cytotoxicity against human MT4 cells assessed as morphological changes up to 50 uM after 4 days; type: cell-based; details: mt4, 96 h
[5] = Oral bioavailability in rat at 3 mg/kg; type: ADME, organism-based; details: in vivo
Summary of the method: (§2)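 Rats were dosed at 3 mg/kg both intravenously and orally, and the plasma PK profile was obtained. Parameters were AUC, plasma half-life and oral bioavailability (F%). Plasma clearance was taken from the IV dose.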

[6] = system: Rattus norvegicus; test: AUC in rat plasma at 3 mg/kg, iv and po; type: ADME, organism-based; set-up: dose 3 mg/kg, route oral; details: in vivo; summary of the method: as §2
[7] = Half life in rat plasma at 3 mg/kg, iv and po; type: ADME, organism-based; set-up: dose 3 mg/kg, route oral; summary of the method: as §2
[8] = Plasma clearance in rat at 3 mg/kg, iv; type: ADME, organism-based; set-up: dose 3 mg/kg, route intravenous; summary of the method: as §2

Sequence of Human immunodeficiency virus type 1 integrase (Q7ZJM1 whole entry): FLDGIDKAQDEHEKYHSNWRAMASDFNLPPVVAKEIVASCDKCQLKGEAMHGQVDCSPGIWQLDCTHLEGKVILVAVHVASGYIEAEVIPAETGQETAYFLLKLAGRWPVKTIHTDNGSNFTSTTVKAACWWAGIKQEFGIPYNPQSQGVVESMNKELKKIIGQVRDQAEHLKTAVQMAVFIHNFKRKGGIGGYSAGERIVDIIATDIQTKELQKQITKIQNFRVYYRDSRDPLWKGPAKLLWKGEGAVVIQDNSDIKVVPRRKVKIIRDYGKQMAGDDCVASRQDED

Row | SMILES | IC50 [1] [µM] | IC95 [2] [µM] | IC95 [3] [µM] | Activity [4] | bioavailability [5] [%] | AUC [6] [nM·h] | half-life [7] [h] | clearance [8] [L/h/kg]
1 | CN(C)C(=O)C(=O)N(C)c1cccn2c(=O)c(O)c(C(=O)NCc3ccc(F)cc3)nc12 | 0.026 | 0.125 | 0.5 | Non-toxic | – | – | – | –
2 | CCN(C(=O)c1ccccn1)c1cccn2c(=O)c(O)c(C(=O)NCc3ccc(F)cc3)nc12 | 0.021 | 0.25 | 1 | Non-toxic | – | – | – | –
3 | CCN(CC)C(=O)C(=O)N(CC)c1cccn2c(=O)c(O)c(C(=O)NCc3ccc(F)cc3)nc12 | 0.019 | 0.062 | 0.125 | Non-toxic | – | – | – | –
4 | Cc1cccn2c(=O)c(O)c(C(=O)NCc3ccc(F)cc3)nc12 | 0.009 | – | – | – | – | – | – | –
5 | O=C(NCc1cccn2c(=O)c(O)c(C(=O)NCc3ccc(F)cc3)nc12)c1ccccc1 | 0.024 | – | – | – | – | – | – | –
6 | CCN(C(=O)c1nnc(C)o1)c1cccn2c(=O)c(O)c(C(=O)NCc3ccc(F)cc3)nc12 | 0.05 | 0.5 | > 1 | Non-toxic | – | – | – | –
7 | CCN(C(=O)CN1CCOCC1)c1cccn2c(=O)c(O)c(C(=O)NCc3ccc(F)cc3)nc12 | 0.023 | > 1 | > 1 | Non-toxic | – | – | – | –
8 | CCN(C(=O)c1cscn1)c1cccn2c(=O)c(O)c(C(=O)NCc3ccc(F)cc3)nc12 | 0.021 | 0.25 | > 1 | Non-toxic | – | – | – | –
9 | CC(C)N(C(=O)C(=O)N(C)C)c1cccn2c(=O)c(O)c(C(=O)NCc3ccc(F)cc3)nc12 | 0.021 | 0.062 | > 1 | Non-toxic | – | – | – | –
10 | O=C(NCc1ccc(F)cc1)c1nc2ccccn2c(=O)c1O | 0.022 | – | – | – | – | – | – | –
11 | O=C(Nc1cccn2c(=O)c(O)c(C(=O)NCc3ccc(F)cc3)nc12)c1ccccc1 | 0.018 | – | – | – | – | – | – | –
12 | CCN(C(=O)c1ccncc1)c1cccn2c(=O)c(O)c(C(=O)NCc3ccc(F)cc3)nc12 | 0.05 | > 1 | > 1 | Non-toxic | – | – | – | –
13 | O=C(NCc1ccc(F)cc1)c1nc2c(CN3CCOCC3)cccn2c(=O)c1O | 0.17 | – | – | – | – | – | – | –
14 | CN(C)c1cccn2c(=O)c(O)c(C(=O)NCc3ccc(F)cc3)nc12 | 0.07 | – | – | – | – | – | – | –
15 | CCN(C(=O)c1ccno1)c1cccn2c(=O)c(O)c(C(=O)NCc3ccc(F)cc3)nc12 | 0.018 | 0.5 | > 1 | Non-toxic | – | – | – | –
16 | CCCN(C(=O)C(=O)N(C)C)c1cccn2c(=O)c(O)c(C(=O)NCc3ccc(F)cc3)nc12 | 0.018 | 0.031 | 0.5 | Non-toxic | – | – | – | –
17 | CCN(C(=O)C(=O)N1CCOCC1)c1cccn2c(=O)c(O)c(C(=O)NCc3ccc(F)cc3)nc12 | 0.025 | 0.031 | 0.25 | Non-toxic | – | – | – | –
18 | CC(=O)N1CCN(Cc2cccn3c(=O)c(O)c(C(=O)NCc4ccc(F)cc4)nc23)CC1 | 0.185 | – | – | – | – | – | – | –
19 | CCNc1cccn2c(=O)c(O)c(C(=O)NCc3ccc(F)cc3)nc12 | 0.036 | 1.25 | > 1 | Non-toxic | – | – | – | –
20 | CCN(C(=O)C(=O)N1CCCC1)c1cccn2c(=O)c(O)c(C(=O)NCc3ccc(F)cc3)nc12 | 0.021 | 0.031 | 1 | Non-toxic | – | – | – | –
21 | CCN(C(=O)CN(C)C)c1cccn2c(=O)c(O)c(C(=O)NCc3ccc(F)cc3)nc12 | 0.185 | > 1 | > 1 | Non-toxic | – | – | – | –
22 | CNc1cccn2c(=O)c(O)c(C(=O)NCc3ccc(F)cc3)nc12 | 0.13 | – | – | – | – | – | – | –
23 | CCN(C(=O)C(=O)N1CCN(C)CC1)c1cccn2c(=O)c(O)c(C(=O)NCc3ccc(F)cc3)nc12 | 0.021 | 0.125 | 0.5 | Non-toxic | – | – | – | –
24 | CCN(C(=O)C(=O)N(C)C)c1cccn2c(=O)c(O)c(C(=O)NCc3ccc(F)cc3)nc12 | 0.036 | 0.062 | 0.25 | Non-toxic | 40 | 2900 | 4.5 | 1.44
